Active and inactive are the calls of the source. The calls are words filed in the database; no cut-off is given here.
Legend:
[1] = biological target: T1, Proteinase-activated receptor 1 (Homo sapiens, UniProt P25116); assay: (§1) Displacement of [3H]haTRAP from PAR1 in human platelet membrane; format: cell membranes
T1 sequence (P25116 whole entry): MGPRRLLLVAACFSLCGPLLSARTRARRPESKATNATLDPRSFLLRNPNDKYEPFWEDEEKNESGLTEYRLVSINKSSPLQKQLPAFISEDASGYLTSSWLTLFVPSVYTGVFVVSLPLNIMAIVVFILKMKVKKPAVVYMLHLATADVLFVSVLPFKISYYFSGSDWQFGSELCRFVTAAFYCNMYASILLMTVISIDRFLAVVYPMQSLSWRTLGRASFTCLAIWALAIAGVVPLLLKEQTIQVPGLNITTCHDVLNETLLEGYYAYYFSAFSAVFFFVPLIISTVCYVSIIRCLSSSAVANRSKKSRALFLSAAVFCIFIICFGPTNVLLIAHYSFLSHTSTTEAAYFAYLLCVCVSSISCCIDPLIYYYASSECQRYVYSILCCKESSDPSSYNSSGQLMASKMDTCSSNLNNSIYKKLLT
Outline: (§2)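 Membranes from human platelets as the PAR-1 source, with tritiated high-affinity thrombin receptor activating peptide ([3H]haTRAP) as radioligand; IC50 reported ± SEM, n = 2.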

[2] = AUC (0 to 6 hrs) in rat at 10 mg/kg, po; format: ADME, organism-based; set-up: time < 6 hr, dose 10 mg/kg, route oral; settings: plasma
Outline: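 Rats given a single 10 mg/kg oral dose in 0.4% methylcellulose; plasma levels followed for 6 h and exposure reported as AUC from 0 to 6 h in ng·hr/mL.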

[3] = tested on: Cynomolgus monkey; assay: Ex vivo inhibition of haTRAP-induced platelet aggregation in cynomolgus monkey at 3 mg/kg, po after 6 hrs; format: functional; settings: Macaca fascicularis
Outline: (§3)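 Conscious, chaired cynomolgus monkeys dosed orally at 3 mg/kg in 20% PEG-HPBCD; blood drawn at 1 h intervals to 6 h, then at 24 h; haTRAP added ex vivo as agonist; aggregation read in a whole blood aggregometer, reported as percent reduction.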

[4] = Bioavailability in cynomolgus monkey at 3 mg/kg, po; format: ADME, organism-based, Macaca fascicularis; settings: in vivo
[5] = Cmax in po dosed cynomolgus monkey; format: ADME, organism-based, Macaca fascicularis; set-up: route oral; settings: in vivo
[6] = Half life in iv dosed cynomolgus monkey; format: ADME, organism-based, Macaca fascicularis; settings: in vivo
[7] = Tmax in cynomolgus monkey; format: ADME, organism-based, Macaca fascicularis; settings: in vivo
[8] = species: Mus musculus; assay: Effect on liver weight in mouse; format: functional, organism-based
Outline: (§4)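 Mouse P450 enzyme induction model run for 8 days at doses up to 100 mg/kg; end points were liver weight, liver-to-body weight ratio and spectral CYP450.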

[9] = species: Mus musculus; assay: Effect on liver to body weight ratio in mouse; format: functional, organism-based; outline: as §4
[10] = tested on: Cynomolgus monkey; assay: Ex vivo inhibition of haTRAP-induced platelet aggregation in cynomolgus monkey at 3 mg/kg, po 24 hrs; format: functional; settings: Macaca fascicularis; outline: as §3
[11] = tested on: Cynomolgus monkey; assay: Inhibition of haTRAP-induced platelet aggregation in cynomolgus monkey at 1 mg/kg, po up to 6 hrs; format: functional, organism-based; set-up: dose 1 mg/kg; settings: Macaca fascicularis
Outline: (§5)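 Cynomolgus monkeys dosed orally at 1 mg/kg and kept conscious in chairs; blood sampled hourly up to 6 h and again at 24 h; haTRAP added to the samples to trigger aggregation, measured by whole blood aggregometry.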

[12] = tested on: Cynomolgus monkey; assay: Inhibition of haTRAP-induced platelet aggregation in cynomolgus monkey at 1 mg/kg, po after 24 hrs; format: functional; settings: Macaca fascicularis; outline: as §5
[13] = Bioavailability in cynomolgus monkey at 1 mg/kg, iv and 1.5 mg/kg, po; format: ADME, organism-based, Macaca fascicularis; settings: in vivo
[14] = Half life in cynomolgus monkey at 1 mg/kg, iv and 1.5 mg/kg, po; format: ADME, organism-based, Macaca fascicularis; settings: in vivo
[15] = AUC (0 to 24 hrs) in cynomolgus monkey at 1 mg/kg, iv and 1.5 mg/kg, po; format: ADME, organism-based, Macaca fascicularis; settings: plasma
[16] = Cmax in cynomolgus monkey at 1 mg/kg, iv and 1.5 mg/kg, po; format: ADME, organism-based, Macaca fascicularis; settings: in vivo
[17] = Tmax in cynomolgus monkey at 1 mg/kg, iv and 1.5 mg/kg, po; format: ADME, organism-based, Macaca fascicularis; settings: in vivo
[18] = biological target: T2, Proteinase-activated receptor 1 (Homo sapiens) (UniProt P25116); assay: as §1; format: cell membranes; outline: as §2
T2 sequence (whole entry): T1 sequence (P25116 whole entry)

Row | SMILES | IC50 [1] | AUC(0-t) at 6 h [2] | other results
1 | C[C@H]1OC(=O)[C@@H]2C[C@@H]3CN(C(N)=O)CC[C@H]3[C@H](/C=C/c3ccc(-c4cccc(F)c4)cn3)[C@H]12 | 1.1 µM | – | –
2 | CC(C)C(=O)N1CC[C@@H]2[C@H](C[C@H]3C(=O)O[C@H](C)[C@H]3[C@H]2/C=C/c2ccc(-c3cccc(C(F)(F)F)c3)cn2)C1 | 0.113 µM | – | –
3 | C[C@H]1OC(=O)[C@@H]2C[C@@H]3C[S+]([O-])CC[C@H]3[C@H](/C=C/c3ccc(-c4cccc(C(F)(F)F)c4)cn3)[C@H]12 (stereo in doubt) | 0.08 µM | – | –
4 | CCOC(=O)N1CCC[C@H]2[C@H](/C=C/c3ccc(-c4ccccc4F)cn3)[C@@H]3[C@@H](C)OC(=O)[C@@H]3C[C@@H]21 | 0.153 µM | – | –
5 | C[C@H]1OC(=O)[C@@H]2C[C@@H]3C[S+]([O-])CC[C@H]3[C@H](/C=C/c3ccc(-c4cccc(C(F)(F)F)c4)cn3)[C@H]12 (single isomer, unassigned; isomer 2) | 0.375 µM | – | –
6 | CC(=O)N1CC[C@@H]2[C@H](C[C@H]3C(=O)O[C@H](C)[C@H]3[C@H]2/C=C/c2ccc(-c3cccc(C(F)(F)F)c3)cn2)C1 | 0.55 µM | – | –
7 | CCOC(=O)N1CCC[C@H]2[C@H](/C=C/c3ccc(-c4cccc(C#N)c4)cn3)[C@@H]3[C@@H](C)OC(=O)[C@@H]3C[C@@H]21 | 0.295 µM | – | –
8 | CCCS(=O)(=O)N1CC[C@@H]2[C@H](C[C@H]3C(=O)O[C@H](C)[C@H]3[C@H]2/C=C/c2ccc(-c3cccc(F)c3)cn2)C1 | 0.101 µM | – | –
9 | C[C@H]1OC(=O)[C@@H]2C[C@@H]3CS(=O)(=O)CC[C@H]3[C@H](/C=C/c3ccc(-c4cccc(C(F)(F)F)c4)cn3)[C@H]12 | 0.2 µM | – | –
10 | CCOC(=O)N1CCC[C@H]2[C@H](/C=C/c3ccc(-c4cccnc4)cn3)[C@@H]3[C@@H](C)OC(=O)[C@@H]3C[C@@H]21 | – | – | Activity [18]: inactive
11 | CCOC(=O)N1CCC[C@H]2[C@H](/C=C/c3ccc(-c4ccccc4C)cn3)[C@@H]3[C@@H](C)OC(=O)[C@@H]3C[C@@H]21 | 0.6 µM | – | –
12 | C[C@H]1OC(=O)[C@@H]2C[C@@H]3CNCC[C@H]3[C@H](/C=C/c3ccc(-c4cccc(C(F)(F)F)c4)cn3)[C@H]12 | 0.6 µM | – | –
13 | C[C@H]1OC(=O)[C@@H]2C[C@@H]3CN(C)CC[C@H]3[C@H](/C=C/c3ccc(-c4cccc(C(F)(F)F)c4)cn3)[C@H]12 | 0.762 µM | – | –
14 | CCOC(=O)N1CCC[C@H]2[C@H](/C=C/c3ccc(-c4cccc(F)c4)cn3)[C@@H]3[C@@H](C)OC(=O)[C@@H]3C[C@@H]21 | 0.224 µM | – | –

Further compounds by falling IC50 [1], results first:

Row | IC50 [1] | AUC(0-t) at 6 h [2] | SMILES | other results
15 | 0.0375 µM | – | C[C@H]1OC(=O)[C@@H]2C[C@@H]3CN(C(=O)C4CC4)CC[C@H]3[C@H](/C=C/c3ccc(-c4cccc(C(F)(F)F)c4)cn3)[C@H]12 | –
16 | 0.0335 µM | – | CCOC(=O)N1CC[C@@H]2[C@H](C[C@H]3C(=O)O[C@H](C)[C@H]3[C@H]2/C=C/c2ccc(-c3ccccn3)cn2)C1 | inhibition in vivo at 3 mg/kg [3]: 67%; inhibition in vivo at 3 mg/kg [10]: 29%
17 | 0.026 µM | 1.19 µg·h/mL | C[C@H]1OC(=O)[C@@H]2C[C@@H]3COCC[C@H]3[C@H](/C=C/c3ccc(-c4cccc(F)c4F)cn3)[C@H]12 | –
18 | 0.026 µM | 0.85 µg·h/mL | C[C@H]1OC(=O)[C@@H]2C[C@@H]3COCC[C@H]3[C@H](/C=C/c3ccc(-c4cccc(F)c4)cn3)[C@H]12 | Activity [11]: Active; inhibition in vivo at 1 mg/kg [12]: 80%
19 | 0.025 µM | 1.05 µg·h/mL | C[C@H]1OC(=O)[C@@H]2C[C@@H]3COCC[C@H]3[C@H](/C=C/c3ccc(-c4ccccc4F)cn3)[C@H]12 | Activity [11]: Active; inhibition in vivo at 1 mg/kg [12]: 55%; bioavailability [13]: 71%; half-life [14]: 8.6 h; AUC(0-t) [15]: 3.7 µg·h/mL; Cmax [16]: 0.61 µg/mL; Tmax [17]: 1.7 h
20 | 0.025 µM | – | C[C@H]1OC(=O)[C@@H]2C[C@@H]3CN(C(=O)OCc4ccccc4)CC[C@H]3[C@H](/C=C/c3ccc(-c4cccc(C(F)(F)F)c4)cn3)[C@H]12 | –
21 | 0.022 µM | – | C[C@H]1OC(=O)[C@@H]2C[C@@H]3CSCC[C@H]3[C@H](/C=C/c3ccc(-c4cccc(C(F)(F)F)c4)cn3)[C@H]12 | –
22 | 0.021 µM | – | C[C@H]1OC(=O)[C@@H]2C[C@@H]3COCC[C@H]3[C@H](/C=C/c3ccc(-c4cccc(Cl)c4Cl)cn3)[C@H]12 | –
23 | 0.019 µM | – | C[C@H]1OC(=O)[C@@H]2C[C@@H]3COCC[C@H]3[C@H](/C=C/c3ccc(-c4cccc(Cl)c4)cn3)[C@H]12 | –
24 | 0.0185 µM | 2.05 µg·h/mL | CCNC(=O)N1CC[C@@H]2[C@H](C[C@H]3C(=O)O[C@H](C)[C@H]3[C@H]2/C=C/c2ccc(-c3cccc(F)c3)cn2)C1 | inhibition in vivo at 3 mg/kg [3]: 47%; inhibition in vivo at 3 mg/kg [10]: 34%
25 | 0.017 µM | 0.545 µg·h/mL | C[C@H]1OC(=O)[C@@H]2C[C@@H]3COCC[C@H]3[C@H](/C=C/c3ccc(-c4cccc(C(F)(F)F)c4)cn3)[C@H]12 | –
26 | 0.0165 µM | 0.088 µg·h/mL | COCCOC(=O)N1CC[C@@H]2[C@H](C[C@H]3C(=O)O[C@H](C)[C@H]3[C@H]2/C=C/c2ccc(-c3cccc(F)c3)cn2)C1 | –
27 | 0.0155 µM | 4.37 µg·h/mL | C[C@H]1OC(=O)[C@@H]2C[C@@H]3CN(C(=O)C4CC4)CC[C@H]3[C@H](/C=C/c3ccc(-c4cccc(F)c4)cn3)[C@H]12 | inhibition in vivo at 3 mg/kg [3]: 100%; inhibition in vivo at 3 mg/kg [10]: 72%
28 | 0.015 µM | 5.35 µg·h/mL | C[C@H]1OC(=O)[C@@H]2C[C@@H]3CN(S(C)(=O)=O)CC[C@H]3[C@H](/C=C/c3ccc(-c4cccc(F)c4)cn3)[C@H]12 | inhibition in vivo at 3 mg/kg [3]: 54%; inhibition in vivo at 3 mg/kg [10]: 50%
29 | 0.013 µM | – | C[C@H]1OC(=O)[C@@H]2C[C@@H]3COCC[C@H]3[C@H](/C=C/c3ccc(-c4ccccc4Cl)cn3)[C@H]12 | –
30 | 0.011 µM | – | CCOC(=O)N1CC[C@@H]2[C@H](C[C@H]3C(=O)O[C@H](C)[C@H]3[C@H]2/C=C/c2ccc(-c3cccc(C(F)(F)F)c3)cn2)C1 | –
31 | 0.0105 µM | 2.22 µg·h/mL | CCOC(=O)N1CC[C@@H]2[C@H](C[C@H]3C(=O)O[C@H](C)[C@H]3[C@H]2/C=C/c2ccc(-c3cccc(F)c3)cn2)C1 | Ki [1]: 0.0045 µM; inhibition in vivo at 3 mg/kg [3]: 100%; bioavailability [4]: 62%; Cmax [5]: 0.99 µM; half-life [6]: 6.2 h; Tmax [7]: 0.7 h; Activity [8]: inactive; Activity [9]: inactive; inhibition in vivo at 3 mg/kg [10]: 70%
32 | 0.008 µM | 3.78 µg·h/mL | CCOC(=O)N1CC[C@@H]2[C@H](C[C@H]3C(=O)O[C@H](C)[C@H]3[C@H]2/C=C/c2ccc(-c3ccccc3F)cn2)C1 | inhibition in vivo at 3 mg/kg [3]: 55%; inhibition in vivo at 3 mg/kg [10]: 55%
33 | 0.008 µM | 6.01 µg·h/mL | C[C@H]1OC(=O)[C@@H]2C[C@@H]3CN(C(=O)C4CC4)CC[C@H]3[C@H](/C=C/c3ccc(-c4ccccc4F)cn3)[C@H]12 | inhibition in vivo at 3 mg/kg [3]: 45%; inhibition in vivo at 3 mg/kg [10]: 39%
